Measurements from ChEMBL document CHEMBL1125212, “Dual-action cephalosporins: cephalosporin 3'-quinolone carbamates” (J Med Chem, 1991).
Values after ≈ are worked out from the molar mass of the structure shown.

Experiments:
[1] = test system: Escherichia coli; test: The compound was tested in vitro for minimum inhibitory concentration against Escherichia coli ATCC 25922; type: functional
In short: (§1)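 Agar dilution on Mueller-Hinton agar using 2-fold serial dilutions, giving final 128 to 0.0156 μg/mL (extended to 0.000977 μg/mL where needed). Inoculum was overnight broth culture diluted 100-fold, about 3×10^4 CFU/spot, applied by replicator. MIC read after overnight incubation at 36 °C.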

[2] = test system: Escherichia coli; test: The compound was evaluated for the inhibition of [14C]- Pen G binding to Escherichia coli UB1005 penicillin-binding protein 1a 90 kDa.
In short: (§2)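 Membranes from sonicated E. coli UB1005 were solubilized. Binding to penicillin-binding proteins was measured as inhibition of [14C]penicillin G binding.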

[3] = test system: Escherichia coli; test: Minimum inhibitory concentration required to inhibit the activity of Escherichia coli UB1005; type: functional; in short: as §1
[4] = test system: Proteus mirabilis; test: The compound was tested in vitro for minimum inhibitory concentration against Proteus mirabilis 90; type: functional
In short: (§3)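 Proteus MICs by agar dilution on Mueller-Hinton medium containing 3% agar. Serial 2-fold dilutions gave final 128 to 0.0156 μg/mL (further to 0.000977 μg/mL). Inoculum was overnight broth diluted 100-fold, about 3×10^4 CFU/spot. Plates read after overnight incubation at 36 °C.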

[5] = test system: Escherichia coli; test: Minimum inhibitory concentration required to inhibit the activity of Escherichia coli ATCC 25922; type: functional; in short: as §1
[6] = test system: Pseudomonas aeruginosa; test: The compound was tested in vitro for minimum inhibitory concentration against Pseudomonas aeruginosa 18S/H; type: functional; in short: as §1
[7] = test system: Escherichia coli; test: The compound was tested in vitro for minimum inhibitory concentration against Escherichia coli 257; type: functional; in short: as §1
[8] = test system: Enterococcus faecalis; test: The compound was tested in vitro for minimum inhibitory concentration against Enterococcus faecalis ATCC 29212; type: functional; in short: as §1
[9] = test system: Micrococcus luteus; test: The compound was tested in vitro for minimum inhibitory concentration against Micrococcus luteus ATCC 9341; type: functional; in short: as §1
[10] = test system: Streptococcus pyogenes; test: The compound was tested in vitro for minimum inhibitory concentration against Streptococcus pyogenes; type: functional
In short: (§4)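 Streptococci tested by agar dilution on brain heart infusion agar with 20 units/mL bovine liver catalase. Final drug range 128 to 0.0156 μg/mL by 2-fold steps, extended to 0.000977 μg/mL when required. Inoculum about 3×10^4 CFU/spot from overnight broth diluted 100-fold. MIC after overnight incubation at 36 °C.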

[11] = test system: Serratia marcescens; test: The compound was tested in vitro for minimum inhibitory concentration against Serratia marcescens 1071; type: functional; in short: as §1
[12] = test system: Streptococcus pneumoniae; test: The compound was tested in vitro for minimum inhibitory concentration against Streptococcus pneumoniae 6301; type: functional; in short: as §4
[13] = test system: Pseudomonas aeruginosa; test: The compound was tested in vitro for minimum inhibitory concentration against Pseudomonas aeruginosa 8780; type: functional; in short: as §1
[14] = test system: Klebsiella pneumoniae; test: The compound was tested in vitro for minimum inhibitory concentration against Klebsiella pneumoniae A; type: functional; in short: as §1
[15] = test system: Escherichia coli; test: The compound was evaluated for the inhibition of [14C]- Pen G binding to Escherichia coli UB1005 penicillin-binding protein 3 60 kDa.; in short: as §2
[16] = test system: Enterobacter cloacae; test: The compound was tested in vitro for minimum inhibitory concentration against Enterobacter cloacae P99; type: functional
[17] = test system: Escherichia coli; test: Inhibitory activity on replicative DNA biosynthesis in Escherichia coli H560 (permeabilised cells); type: functional, organism-based
In short: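 E. coli H560 cells permeabilized with toluene. ATP-dependent incorporation of [3H]thymidine into trichloroacetic acid-insoluble material was measured. IC50 taken as the concentration giving 50% inhibition.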

[18] = test system: Proteus vulgaris; test: The compound was tested in vitro for minimum inhibitory concentration against Proteus vulgaris 1028 BC; type: functional; in short: as §3
[19] = test system: Escherichia coli; test: The compound was evaluated for the inhibition of [14C]- Pen G binding to Escherichia coli UB1005 penicillin-binding protein 1b 90 kDa.; in short: as §2
[20] = test system: Staphylococcus aureus; test: The compound was tested in vitro for minimum inhibitory concentration against Staphylococcus aureus 67-0; type: functional; in short: as §1
[21] = test system: Staphylococcus aureus; test: (§5) The compound was tested in vitro for minimum inhibitory concentration against Staphylococcus aureus 753; type: functional; in short: as §1
[22] = test system: Escherichia coli; test: The compound was tested in vitro for minimum inhibitory concentration against Escherichia coli TEM-1; type: functional; in short: as §1
[23] = test system: Escherichia coli; test: The compound was evaluated for the inhibition of [14C]- Pen G binding to Escherichia coli UB1005 penicillin-binding protein 2 66 kDa.; in short: as §2
[24] = test system: Staphylococcus aureus; test: The compound was tested in vitro for minimum inhibitory concentration against Staphylococcus aureus smith; type: functional; in short: as §1
[25] = test system: Escherichia coli; test: Minimum inhibitory concentration for inhibition of [14C]- Pen G binding to Escherichia coli UB1005; type: functional; in short: as §2
[26] = test system: Citrobacter freundii; test: The compound was tested in vitro for minimum inhibitory concentration against Citrobacter Freundii BS-16; type: functional; in short: as §1
[27] = test system: Staphylococcus aureus; test: as §5; type: functional, staphylococcus aureus smith; in short: as §1

Row | MIC [1] | Inhibitory concentration [2] | MIC [3] | MIC [4] | MIC [5] | MIC [6] | MIC [7] | MIC [8] | MIC [9] | MIC [10] | MIC [11] | MIC [12] | MIC [13] | MIC [14] | Inhibitory concentration [15] | MIC [16] | MIC [18] | MIC [20] | MIC [22] | MIC [24] | Compound | other results
1 | 0.063 µg/mL (≈ 0.0774 µM) | 2 µg/mL | 1 µg/mL (≈ 1.23 µM) | 0.5 µg/mL (≈ 0.614 µM) | 0.06 µg/mL (≈ 0.0737 µM) | 1 µg/mL (≈ 1.23 µM) | 0.063 µg/mL (≈ 0.0774 µM) | 0.5 µg/mL (≈ 0.614 µM) | 0.063 µg/mL (≈ 0.0774 µM) | 0.031 µg/mL (≈ 0.0381 µM) | 0.125 µg/mL (≈ 0.154 µM) | 0.031 µg/mL (≈ 0.0381 µM) | 2 µg/mL (≈ 2.46 µM) | 0.125 µg/mL (≈ 0.154 µM) | < 0.1 µg/mL | 0.063 µg/mL (≈ 0.0774 µM) | 0.063 µg/mL (≈ 0.0774 µM) | 4 µg/mL (≈ 4.92 µM) | 0.063 µg/mL (≈ 0.0774 µM) | 1 µg/mL (≈ 1.23 µM) | NC(=O)CO/N=C(\C(=O)N[C@@H]1C(=O)N2C(C(=O)O)=C(COC(=O)N3CCN(c4cc5c(cc4F)c(=O)c(C(=O)O)cn5C4CC4)CC3)CS[C@H]12)c1csc(N)n1 | IC50 [17]: 1.2 µg/mL (≈ 1.47 µM); Inhibitory concentration [19]: 10 µg/mL; MIC [21]: 2 µg/mL (≈ 2.46 µM); Inhibitory concentration [23]: 100 µg/mL; MIC [25]: 1 µg/mL (≈ 1.23 µM)
2 | 0.031 µg/mL (≈ 0.043 µM) |  | 1 µg/mL (≈ 1.39 µM) | 0.25 µg/mL (≈ 0.346 µM) | 0.03 µg/mL (≈ 0.0416 µM) | 0.5 µg/mL (≈ 0.693 µM) | 0.031 µg/mL (≈ 0.043 µM) | 4 µg/mL (≈ 5.54 µM) | 0.031 µg/mL (≈ 0.043 µM) | < 0.016 µg/mL | 0.125 µg/mL (≈ 0.173 µM) | 0.031 µg/mL (≈ 0.043 µM) | 1 µg/mL (≈ 1.39 µM) | 0.063 µg/mL (≈ 0.0873 µM) |  | < 0.016 µg/mL | 0.063 µg/mL (≈ 0.0873 µM) | 2 µg/mL (≈ 2.77 µM) | 0.031 µg/mL (≈ 0.043 µM) | 0.25 µg/mL (≈ 0.346 µM) | O=C(O)C1=C(COC(=O)N2CCN(c3cc4c(cc3F)c(=O)c(C(=O)O)cn4C3CC3)CC2)CS[C@@H]2[C@H](NC(=O)C(O)c3ccccc3)C(=O)N12 (stereo not given in full) | MIC [26]: 0.031 µg/mL (≈ 0.043 µM); IC50 [17]: 4 µg/mL (≈ 5.54 µM); MIC [21]: 0.5 µg/mL (≈ 0.693 µM)
3 | 128 µg/mL (≈ 315 µM) | 0.5 µg/mL |  | 32 µg/mL (≈ 78.7 µM) |  | > 128 µg/mL | 64 µg/mL (≈ 157 µM) | 32 µg/mL (≈ 78.7 µM) | 0.125 µg/mL (≈ 0.308 µM) | 0.125 µg/mL (≈ 0.308 µM) | > 128 µg/mL | 0.125 µg/mL (≈ 0.308 µM) | > 128 µg/mL | 128 µg/mL (≈ 315 µM) | 10 µg/mL | > 128 µg/mL | > 128 µg/mL | 128 µg/mL (≈ 315 µM) | 128 µg/mL (≈ 315 µM) | 0.063 µg/mL (≈ 0.155 µM) | CC(=O)OCC1=C(C(=O)O)N2C(=O)[C@@H](NC(=O)COc3ccccc3)[C@H]2SC1 | MIC [26]: > 128 µg/mL; MIC [27]: 128 µg/mL (≈ 315 µM); Inhibitory concentration [19]: 100 µg/mL; Inhibitory concentration [23]: > 100 µg/mL; MIC [25]: > 128 µg/mL
4 | 0.063 µg/mL (≈ 0.0873 µM) | > 100 µg/mL | 2 µg/mL (≈ 2.77 µM) | 0.125 µg/mL (≈ 0.173 µM) | 0.06 µg/mL (≈ 0.0831 µM) | 0.5 µg/mL (≈ 0.693 µM) | 0.063 µg/mL (≈ 0.0873 µM) | 4 µg/mL (≈ 5.54 µM) | 0.031 µg/mL (≈ 0.043 µM) | 0.031 µg/mL (≈ 0.043 µM) | 0.25 µg/mL (≈ 0.346 µM) | 0.031 µg/mL (≈ 0.043 µM) | 1 µg/mL (≈ 1.39 µM) | 0.25 µg/mL (≈ 0.346 µM) | > 100 µg/mL | 0.031 µg/mL (≈ 0.043 µM) | 0.125 µg/mL (≈ 0.173 µM) | 4 µg/mL (≈ 5.54 µM) | 0.063 µg/mL (≈ 0.0873 µM) | 0.25 µg/mL (≈ 0.346 µM) | O=C(COc1ccccc1)N[C@@H]1C(=O)N2C(C(=O)O)=C(COC(=O)N3CCN(c4cc5c(cc4F)c(=O)c(C(=O)O)cn5C4CC4)CC3)CS[C@H]12 | MIC [26]: 0.063 µg/mL (≈ 0.0873 µM); IC50 [17]: 4.2 µg/mL (≈ 5.82 µM); Inhibitory concentration [19]: > 100 µg/mL; MIC [21]: 4 µg/mL (≈ 5.54 µM); Inhibitory concentration [23]: > 100 µg/mL; MIC [25]: 2 µg/mL (≈ 2.77 µM)
